MrgX1 antagonist – antagonists of human MrgX1 receptor; Q96LB2; MRGX1-HEK293 calcium flux, Fluo-4, BAM8-22 antagonism; active compounds read low; B-score at 10 µM; 310,000 compounds, 1.3% hits; AID 588676;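 active = calcium-response B-score plate-corrected more than 3 library SD below zero, starting fluorescence within 5 deviations, no agonist response on first addition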;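 also: peak minus trough fluorescence over baseline after final BAM8-22 challenge near maximal dose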
Target sequence (Q96LB2 whole entry, looked up): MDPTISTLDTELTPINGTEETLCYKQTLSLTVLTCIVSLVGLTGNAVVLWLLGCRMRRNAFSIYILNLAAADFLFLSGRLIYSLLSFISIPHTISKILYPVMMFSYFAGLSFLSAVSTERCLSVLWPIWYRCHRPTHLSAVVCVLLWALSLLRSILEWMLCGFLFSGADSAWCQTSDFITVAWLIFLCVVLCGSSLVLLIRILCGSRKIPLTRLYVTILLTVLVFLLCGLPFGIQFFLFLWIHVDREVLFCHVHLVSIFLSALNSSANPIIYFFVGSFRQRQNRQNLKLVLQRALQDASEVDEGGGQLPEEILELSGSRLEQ
MrgX1 PAM – human MrgX1 positive allosteric modulation, primary screen | B-score at 10 µM | AID 588675 | Q96LB2 | MrgX1-HEK293, Fluo-4 calcium flux, FDSS; active compounds read high | 310,000 compounds, 0.63% hits;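 active = plate-corrected calcium response at least 3 library SD above typical, normal starting fluorescence, not activating the receptor alone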;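 also: compound read alongside a low EC10 to EC30 dose of BAM8-22 agonist; peak minus trough fluorescence over baseline measured at the second addition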
RGS4 block – human RGS4 inhibition; HEK293 M3R/RGS4 inducible, Fluo-4 calcium flux; active compounds read high; triggered by carbachol at its EC20; B-score at 10 µM; 310,000 compounds, 0.45% hits; AID 463165;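 active = B-score, a plate-corrected calcium signal, over three deviations above library mean, with baseline fluorescence within five deviations of library mean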;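 also: RGS4 expression induced by doxycycline in cells with stable M3 receptor; B-score is computed from the integrated fluorescence ratio over baseline after carbachol; higher B-score means a larger calcium signal and so more RGS4 inhibition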
Target sequence (P49798 whole entry, looked up): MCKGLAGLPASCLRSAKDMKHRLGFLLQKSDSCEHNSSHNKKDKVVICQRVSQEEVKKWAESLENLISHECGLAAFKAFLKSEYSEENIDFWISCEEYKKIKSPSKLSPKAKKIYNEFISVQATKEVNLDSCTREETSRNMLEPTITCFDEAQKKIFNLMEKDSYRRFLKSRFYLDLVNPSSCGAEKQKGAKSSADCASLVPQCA
RGS4 pot – RGS4 potentiation or activation; AID 463111; B-score at 10 µM; HEK293 M3R/inducible RGS4, carbachol calcium flux Fluo4; active compounds read low; 310,000 compounds, 0.92% hits;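 active = B-score of the integrated calcium signal more than 4 SD below the library mean, with starting fluorescence not abnormally high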;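 also: negative B-score means reduced calcium response which marks RGS4 activation or potentiation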
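test system = HEK293 cells with stable M3R and inducible RGS4 | schedule = recording 10 s baseline at 1 Hz, 100 s post-agonist | technique = Fluo4-AM (2 µM) calcium-flux fluorescence, kinetic read | measure = Agonist-evoked peak-minus-minimum fluorescence over baseline, integrated ratio, B score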
MrgX1 agonist – activates human MrgX1 receptor signaling | Q96LB2 | MrgX1-HEK293 cells, Fluo-4 calcium fluorescence, agonist mode; active compounds read high | 310,000 compounds, 0.44% hits | B-score at 10 µM;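 active = calcium response B-score plate-corrected fluorescence ratio at least 3 library SD, with starting fluorescence B-score inside 5 SD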
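Test system: Stable human MrgX1 HEK293 cell line | Schedule: Overnight plating before 1 h dye loading | Read-out basis: Baseline-normalised fluorescence change ratio, B-scored | Detection: Kinetic calcium dye fluorescence, Fluo-4 NW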
RGS4 block valid – validation of RGS4 inhibitors | HEK293 M3R/RGS4, carbachol calcium Fluo-4 fluorescence; carbachol added at its EC20; 0 = buffer wells, 100 = carbachol control | shares compounds with RGS4 block | 1,700 compounds, 65% hits | calcium response, % at 10 µM;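 active = duplicate-averaged calcium response above the buffer-only control mean plus 5 SD of those controls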;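 also: integrated fluorescence ratio F max minus min over baseline F0; higher response in RGS4-induced cells means RGS4 inhibition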
M3R Ca ctr – counter-screen for RGS4 inhibitors: effect in non-induced cells; AID 493000; activity (percent), % at 10 µM; HEK293 M3R non-induced, carbachol calcium Fluo-4; submaximal (EC20) carbachol stimulus; buffer wells 0%, carbachol control wells 100%; 1,900 compounds, 20% hits; shares compounds with RGS4 block; call rule not given here;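 also: RGS4 induction absent so cells express M3R without RGS4; higher means more calcium signal and flags a non-specific hit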
RGS4 inh ctr2 – signal in non-induced cells without carbachol, RGS4 inhibitor counter-screen; shares compounds with RGS4 block; HEK293 M3R/RGS4 non-induced, Fluo-4 calcium, no carbachol; normalised: buffer wells 0%, carbachol wells 100%; calcium response (agonist-mode artifact), % at 10 µM; 1,900 compounds, 22% hits;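 active = duplicate-averaged calcium rise in uninduced cells above buffer wells' mean plus 5 SD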
The depositor's hits bear a star; i = inactive; · = no result shown. This is a sample that favours compounds with a hit; in the whole collection about 3.5% have one here.

SMILES | MrgX1 antagonist | MrgX1 PAM | RGS4 block | RGS4 pot | MrgX1 agonist | RGS4 block valid | M3R Ca ctr | RGS4 inh ctr2
CCc1ccc(Nc2nc(N)nc(CSc3nc4ccccc4s3)n2)cc1 | i | i | i | i | i | i | i | i
C=CCN1C=C2C(=O)C(C)(OC(=O)c3ccc(OC)cc3)C(=O)C(c3ccco3)=C2C=C1CCCC (stereo unspecified) | i | i | i | i | i | i | i | i
CC(Oc1ccc(Cl)cc1Cl)C(=O)Nc1ccc(N2CCN(C)CC2)cc1 (stereo unspecified) | i | i | i | i | i | · | · | ·
Cc1nnc(NC(=O)c2ccc(S(=O)(=O)N3CC(C)OC(C)C3)cc2)o1 (stereo unspecified) | i | i | i | i | i | · | · | ·
CCOc1ccccc1/C=C(\C#N)C(=O)Nc1cccc(C(=O)O)c1 | i | i | 4.98* | i | i | 14.0%* | i | i
CCOc1cccc2c1OC1(C)CC2NC(=O)N1c1cccc(C(=O)N2CCN(c3ccccn3)CC2)c1 (stereo unspecified) | i | i | i | i | i | · | · | ·
Cc1ccc(OCCCn2ccnc2)c(Br)c1 | i | i | i | i | i | · | · | ·
CCCCC1=CC2=C(c3ccco3)C(=O)C(C)(OC(=O)c3ccc(OC)cc3)C(=O)C2=CN1C1CCCCC1 (stereo unspecified) | i | i | i | i | i | i | i | i
COc1ccc(/C=C2/C(=O)N(c3ccccc3)N=C2C)cc1OC | i | i | i | i | i | i | i | i
O=c1[nH]nc(-c2ccc(F)cc2)cc1Cc1ccc(F)cc1 | i | i | i | i | i | · | i | i
Cc1ccc(C2CC(c3ccccc3OC(F)F)Nc3ncnn32)cc1 (stereo unspecified) | i | i | i | i | i | · | i | i
O=C1CCCC(O)=C1C(C#Cc1ccccc1)C1=C(O)CCCC1=O | i | i | 6.69* | i | 26.9* | 50.5%* | i | 11.0%*
Cc1ccc(Cn2c(=N)n(CC(=O)c3ccccc3)c3ccccc32)cc1 | i | i | 5.35* | i | i | 24.0%* | 34.0%* | 31.0%*
O=C(/C=C/c1cccnc1)c1cc(F)ccc1O | i | i | 4.99* | i | i | 22.0%* | 72.0%* | i
Cc1cc(C(=O)CN2C(=O)NC(c3ccccc3)(c3ccccc3)C2=O)c(C)n1Cc1ccco1 | i | i | 7.5* | i | i | 17.0%* | i | i
COc1ccc(/C=N/NC(=O)CCC(=O)Nc2ccccc2)cc1OC | i | i | i | i | i | · | · | ·
CC(C)(C)c1ccc(NC(=O)N2CCCN(c3c(Cl)cncc3Cl)CC2)cc1 | i | i | i | i | i | · | · | ·
CCCCCNCc1ccc(Cl)cc1 | i | i | i | i | i | · | · | ·
CCOC(=O)/C(C#N)=C/c1cn(CCC(=O)O)nc1-c1cccc(Cl)c1 | i | i | 4.74* | i | i | i | i | i
CC(C)c1nc(SCC(=O)Nc2ccc(C(=O)O)cc2)c2c3c(sc2n1)CCCC3 | i | i | 4.74* | i | i | 13.0%* | i | i
O=C(Nc1ccc([N+](=O)[O-])cn1)c1ccc2c(c1)OCO2 | i | i | i | i | i | · | · | ·
Cc1[nH]nc(N)c1N=Nc1ccc(Br)cc1 | i | i | 16.8* | i | i | 20.5%* | i | i
COc1ccc(CCC(=O)N/N=C\c2cccs2)cc1 | i | i | i | i | i | · | · | ·
C#CCOc1ccc(/C=C2/C(=O)N(c3cccc(C(=O)O)c3)N=C2C)cc1OC | i | i | 5.98* | i | i | 5.0%* | i | i
O=C(CN1CCN(c2ccccn2)CC1)Nc1cccc(Br)c1 | i | i | i | i | i | · | · | ·
SMILES | MrgX1 antagonist | MrgX1 PAM | RGS4 block | RGS4 pot | MrgX1 agonist | RGS4 block valid | M3R Ca ctr | RGS4 inh ctr2
Cc1c(OCC(=O)N[C@@H](Cc2ccccc2)C(=O)O)ccc2c3c(c(=O)oc12)CCC3 | i | i | i | i | i | i | i | i
COc1ccc(Nc2nc(N3CCOCC3)nc(N3CCOCC3)n2)c(OC)c1 | i | i | i | i | i | i | i | i
O=C(Nc1ccccc1)N1CCCC1c1cccs1 (stereo unspecified) | i | i | i | i | i | · | · | ·
CCCN1C(=O)/C(=C/c2nc3ccccc3c(=O)[nH]2)c2cc(C)ccc21 | i | i | 9.49* | i | i | 26.5%* | 57.5%* | i
Nc1nc(CSc2nc3ccccc3s2)nc(N2CCCCC2)n1 | i | i | i | i | i | · | · | ·
CCOC(=O)[C@@H]1[C@H]2COc3ccccc3[C@@H]2N2C(=O)N(c3ccc(Cl)cc3)C(=O)[C@]12C | i | i | i | i | i | i | i | i
O=C(CC1C(=O)NCCN1C(=O)Nc1ccc(Cl)cc1)Nc1ccc(F)cc1 (stereo unspecified) | i | i | 5.56* | i | i | 23.0%* | 37.0%* | 12.0%*
CC(=O)/C(=C/c1ccccc1)C(=O)Nc1ccccc1C | i | i | 27.9* | i | i | 64.5%* | 63.5%* | i
CC(=O)C1=C(S(=O)(=O)c2ccc(C)cc2)CS(=O)(=O)C1 | · | · | 25.5* | i | · | 39.5%* | i | i
NC(=O)CSC1=N/C(=C\c2ccco2)C(=O)N1c1ccc(OC(F)F)cc1 | i | i | i | i | i | · | · | ·
O=C1c2cccc3cc([N+](=O)[O-])cc(c23)C(=O)N1c1ccccc1O | i | i | 5.13* | i | i | 14.0%* | i | i
CCCOc1ccc(-c2c(C(=O)N/N=C/c3ccc(C)cc3)nnn2-c2nonc2N)cc1 | i | i | i | i | i | · | 39.0%* | i
CCOC(=O)CC(NC(=O)CCc1c(C)nc2ncnn2c1C)c1ccc(C)cc1 (stereo unspecified) | i | i | i | i | i | · | · | ·
CN(C(=O)COC(=O)CSc1cc(Cl)ccc1Cl)c1c(N)n(Cc2ccccc2)c(=O)[nH]c1=O | i | i | i | i | i | · | · | ·
O=C(NN=C1CCCC1)c1[nH]c2ccc(Cl)cc2c1-c1ccccc1 | i | i | 11.4* | i | i | 49.5%* | i | i
NC(=O)CC(NC(=O)Cc1ccc(Br)cc1)c1ccc(NC2CCCCCC2)c([N+](=O)[O-])c1 (stereo unspecified) | i | i | i | i | i | i | i | i
CCN(CC(=O)Nc1ccc(NC(C)=O)cc1)C(=O)c1cc(CN2C(=O)c3ccccc3C2=O)ccc1OC | i | i | i | i | i | · | · | ·

Bioassay records deposited in PubChem BioAssay by Johns Hopkins Ion Channel Center.
